Published values collected from several papers.
Lines come from different studies, so protocols differ.
Target: Muscle, skeletal receptor tyrosine-protein kinase (MUSK, Homo sapiens, UniProt O15146)
Sequence (O15146 24-869, as in one of the studies): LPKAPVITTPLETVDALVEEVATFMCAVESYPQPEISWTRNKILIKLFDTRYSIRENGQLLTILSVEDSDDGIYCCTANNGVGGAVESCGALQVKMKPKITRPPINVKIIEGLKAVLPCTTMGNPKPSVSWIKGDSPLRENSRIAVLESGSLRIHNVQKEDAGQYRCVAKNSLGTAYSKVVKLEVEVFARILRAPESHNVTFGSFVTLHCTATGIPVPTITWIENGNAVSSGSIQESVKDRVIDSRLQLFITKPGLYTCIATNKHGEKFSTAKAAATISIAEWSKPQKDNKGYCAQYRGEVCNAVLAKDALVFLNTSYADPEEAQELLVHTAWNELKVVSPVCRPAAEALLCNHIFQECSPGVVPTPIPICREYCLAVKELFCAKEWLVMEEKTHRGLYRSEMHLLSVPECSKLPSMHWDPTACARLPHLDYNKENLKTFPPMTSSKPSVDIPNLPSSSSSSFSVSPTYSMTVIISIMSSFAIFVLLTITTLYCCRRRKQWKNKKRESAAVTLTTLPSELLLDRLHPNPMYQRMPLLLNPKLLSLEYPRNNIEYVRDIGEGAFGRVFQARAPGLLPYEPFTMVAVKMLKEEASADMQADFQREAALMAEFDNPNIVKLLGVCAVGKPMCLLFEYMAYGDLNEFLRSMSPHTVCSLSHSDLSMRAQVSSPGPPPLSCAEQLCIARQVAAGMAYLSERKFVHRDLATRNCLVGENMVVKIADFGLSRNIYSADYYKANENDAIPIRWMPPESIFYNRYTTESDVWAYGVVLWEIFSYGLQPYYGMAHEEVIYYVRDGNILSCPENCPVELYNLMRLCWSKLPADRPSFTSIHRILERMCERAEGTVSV

`CCCOc1ccc(OC)c(F)c1C(=O)c1ccc(C(=O)N[C@@H]2CNC[C@H]2NC(=O)c2ccc3[nH]ncc3c2)cc1` has a remaining activity of 13% (enzyme activity; inhibitor; 0.75 µM).
With `COc1cc(Cl)c(C(=O)N[C@@H](CN[C@H]2CC[C@@H](N)CC2)Cc2ccc(C#N)cc2)cc1-c1ccc(CN[C@H](C)c2ccc(C)cc2)o1` the remaining activity was 84% (enzyme activity; inhibitor; 1 µM).
`O=C(NC[C@@H]1[C@H]2CN(C(=O)OCc3cc(C(F)(F)F)cc(C(F)(F)F)c3)C[C@@H]12)c1ccc2[nH]nnc2c1` has a remaining binding of 77% (cell-free assay; competition with immobilised ligand; 1 µM).
For `COc1cc2ncnc(Nc3ccc(Oc4ccccc4)cc3C)c2cc1OC`, the inhibition was 4% (enzyme activity; inhibitor; 1 µM).
With `CCN(CC)CCNC(=O)c1c(C)[nH]c(/C=C2\C(=O)Nc3ccc(F)cc32)c1C` the inhibition was 90% (enzyme activity; inhibitor; 10 µM).
`CC/C(=N\NC(=O)NCc1cccc(O)c1)c1ccc(O)c(C)c1O` has an inhibition of -3.4% (enzyme activity; inhibitor; 0.1 µM).
`CC(=O)C1=C(C)N(c2cccc(C(F)(F)F)c2)C(=O)N[C@@H]1c1ccc(C#N)nc1` gave a remaining binding of 100% (cell-free assay; competition with immobilised ligand; 1 µM).
`Oc1cccc(-c2nc(N3CCOCC3)c3oc4ncccc4c3n2)c1` has a remaining signal of 87.8% (cell-free assay; 0.5 µM).
`Cc1ccc(NC(=O)c2ccc(C)c(C(F)(F)F)c2)cc1C#Cc1nn(C2CCC(O)CC2)c2ncnc(N)c12` (stereo not drawn) gave a remaining signal of 70% (cell-free assay; 10 µM).
With `CCCS(=O)(=O)Nc1ccc(F)c(C(=O)c2c[nH]c3ncc(-c4ccc(Cl)cc4)cc23)c1F` the inhibition was less than 10% (enzyme activity; inhibitor; 1 µM).
`CNC(=O)c1cc(Oc2ccc(NC(=O)Nc3ccc(Cl)c(C(F)(F)F)c3)cc2)ccn1` gave an inhibition of 77% (enzyme activity; inhibitor; 0.3 µM).
`CC(=O)N1CCC(c2ccc(C(=O)NC(=N)N)cc2C(F)(F)F)CC1` gave a remaining binding of 100% (cell-free assay; competition with immobilised ligand; 1 µM).
`Cc1sc(C(=O)NC2COC2)cc1-n1cc(NC(=O)Nc2c(F)cccc2Cl)cn1` has a remaining activity of 103% (enzyme activity; inhibitor; 10 µM).
With `CS(=O)(=O)NCC[C@H](NC(=O)c1cncc2c1cnn2-c1ccc(F)cc1)c1ccnc(S(C)(=O)=O)c1` the remaining binding was 100% (cell-free assay; competition with immobilised ligand; 1 µM).
The remaining activity of `CC(C)(C)c1nc(-c2cccc(NS(=O)(=O)c3c(F)cccc3F)c2F)c(-c2ccnc(N)n2)s1` is reported as 113% (enzyme activity; inhibitor; radiometric; 1 µM).
`CCC(=N\O)/C(C)=C/c1ccc(F)cc1` gave a remaining binding of 90% (cell-free assay; competition with immobilised ligand; 1 µM).
`Cc1ccc(Nc2nccc(N(C)c3ccc4c(C)n(C)nc4c3)n2)cc1S(N)(=O)=O` gave an inhibition of 75% (enzyme activity; inhibitor; 0.3 µM).
The remaining activity of `O=C(Nc1cnn(-c2csc(C(=O)NC3COC3)c2)c1)Nc1c(F)cccc1Cl` is reported as 86.8% (enzyme activity; inhibitor; 5 µM).
`CNCc1ccccc1-c1csc([C@H](C)Nc2nc(C)nc3cc(OC)c(OC)cc23)c1` gave a remaining binding of 90% (cell-free assay; competition with immobilised ligand; 1 µM).
The remaining signal of `O=C1Nc2ccc(Cl)cc2C1=Cc1cc(Cl)c(O)c(Cl)c1` is reported as 65.5% (cell-free assay; 0.5 µM).
The remaining binding of `C[C@@H]1CN(c2cc(-c3nn(C)c4ccc(OC5(C)CC5)cc34)ncn2)C[C@H](C)O1` is reported as 92% (cell-free assay; competition with immobilised ligand; 1 µM).
`Cc1ccc(C(=O)Nc2ccc(CN3CCN(C)CC3)c(C(F)(F)F)c2)cc1C#Cc1cnc2cccnn12` gave a remaining activity of 8% (enzyme activity; inhibitor; 23.5 nM).
The remaining binding of `CC(=O)Nc1c(C(C)=O)c(=O)n(C)c2nc(-c3ccc(Cl)cc3Cl)c(-c3ccc(Cl)cc3)cc12` is reported as 100% (cell-free assay; competition with immobilised ligand; 1 µM).
For `CNC(=O)c1cc2c(Oc3ccc(NC(=O)C4(C(=O)Nc5ccc(F)cc5)CC4)cc3)ccnc2cc1OC`, the inhibition was 70% (enzyme activity; inhibitor; radiometric; 1 µM).
